PvdQ acylase: P. aeruginosa PvdQ acylase inhibitors, primary screen, biochemical, fluorescence, plate reader and imaging, single point. 340,000 tested, 0.063% active. purified PvdQ acylase. inhibition, % at 10 µM; in the data active = inhibition above about 30%, passing the limit was not always enough;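 note: 0% = vehicle neutral wells and 100% = reference inhibitor wells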
dFosB act: activators of delta FosB homodimer, primary screen, biochemical, fluorescence polarization, TAMRA-CDK5 oligo, single point; 340,000 tested, 0.99% active; AID 493131, 2011; purified delta FosB; percent of positive-control signal above neutral wells; activation, % at 25 µM; Protein FosB (Mus musculus), P13346;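 active = mean activation above about 17%, with every replicate also reaching it, limit read from the data, passing the limit was not always enough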
Target sequence (P13346 whole entry, looked up): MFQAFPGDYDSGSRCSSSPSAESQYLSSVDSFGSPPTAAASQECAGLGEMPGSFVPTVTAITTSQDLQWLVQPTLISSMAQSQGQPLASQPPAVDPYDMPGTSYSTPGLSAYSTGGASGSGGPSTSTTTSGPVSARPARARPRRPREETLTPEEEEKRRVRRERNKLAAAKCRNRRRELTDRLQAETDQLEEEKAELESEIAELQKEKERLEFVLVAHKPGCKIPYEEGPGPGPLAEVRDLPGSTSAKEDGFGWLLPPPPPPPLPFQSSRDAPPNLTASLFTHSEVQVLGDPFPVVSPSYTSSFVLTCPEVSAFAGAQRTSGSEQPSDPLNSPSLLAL
SR-BI HDL uptake: inhibitors of SR-BI mediated HDL lipid uptake, primary screen, ldlA[mSR-BI] cells, fluorescence, single point; Scavenger receptor class B member 1 (Mus musculus), Q61009; ldlA[mSR-BI] CHO cells, DiI-HDL uptake fluorescence, 3 h; inhibition, % at 12.5 µM; 320,000 tested, 0.96% active;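 active = mean replicate inhibition of at least 70% and a set share of replicates each scoring 70 or more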;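 note: 0% = median of neutral control wells and 100% = median of positive control wells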
S100A4 inh HTS: inhibitors of S100A4-myosin IIA peptide binding, primary screen, biochemical, fluorescence polarization, TAMRA-MyoIIA peptide; AID 652163, 2013; inhibition, % at 10.7 µM; 360,000 tested, 0.14% active; Protein S100-A4 (Homo sapiens), P26447;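 active = mean inhibition of at least 70% across replicates, with every replicate also reaching that level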
Target sequence (P26447 whole entry, looked up): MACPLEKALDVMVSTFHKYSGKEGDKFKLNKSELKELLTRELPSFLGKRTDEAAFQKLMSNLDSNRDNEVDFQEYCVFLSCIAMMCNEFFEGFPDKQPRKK
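Test system – S100A4 monomer (human) · Compound – single-point compound testing · Schedule – 5 min incubation before reading · Probe or stimulus – TAMRA-labelled myosin IIA heavy-chain peptide probe, 5 nM · Benchmarks – neutral control DMSO, positive control TFP · Medium – Calcium-containing HEPES buffer, pH 7.2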
SR-BI DiI-HDL act: activators of SR-BI mediated DiI-HDL uptake, primary screen, ldlA[mSR-BI] CHO cells, DiI fluorescence; AID 504775, 2011; 3 h; 100 = double the neutral-control signal; activation, % at 12.5 µM; 320,000 tested, 0.096% active;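 active = mean replicate activation of at least 60% and every replicate at or above 60%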;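 note: 0% = median plate neutral-control signal and 100% = twice that signal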
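material = CHO ldlA[mSR-BI] cells | medium = Ham's F12 with 0.5% BSA, HEPES 25 mM, pH 7.4 | reagent = fluorescent DiI-HDL, 10 µg/mL final | compound dosing = single-point compound dose | incubation = 3 h, 37 °C | measured by = bottom-read fluorescence, 550/595 nm | measure = HDL uptake via cellular fluorescence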
RAD54 branch: inhibitors of human RAD54 branch migration, primary screen, biochemical, fluorescence, single point. 360,000 tested, 0.14% active. AID 602329, 2012. RAD54 Holliday junction branch migration, FAM/BHQ fluorescence. inhibition, % at 10.4 µM;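 active = mean normalized replicate activity at least 40 and at least half of replicates scoring 40 or more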;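 note: 0% = median of neutral control wells and 100% = median of positive control wells; inhibitors cause a drop in the FAM fluorescence signal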
* hit, by the source's call; . = no result shown. Compounds with a hit are over-represented: about 1.6% of the library has one in this group of screens.

SMILES	PvdQ acylase	dFosB act	SR-BI HDL uptake	S100A4 inh HTS	SR-BI DiI-HDL act	RAD54 branch
Cc1ccc(S(=O)(=O)Nc2ccc3c(c2)C(=O)N([C@@H](C)CO)C[C@@H](C)[C@@H](CN(C)S(=O)(=O)c2cn(C)cn2)OCCCC[C@@H](C)O3)cc1	.	.	.	133.5*	.	3.2
CC(C)c1cc(C(=O)Nc2cc(Br)ccc2O)no1	-9.5	-4.5	0.4	-15.2	-0.4	1.9
C/C(=N\NC(=O)CSc1nc2ccccc2o1)c1ccc(O)cc1	-9.4	-4.3	-4.5	-4.0	4.5	-1.7
CC(=O)C1=CN(Cc2ccccc2)CCC1=O	-3.0	-4.7	-245.3	0.9	245.3*	-9.2
Cc1cc(C(=O)CSc2nc(N)cc(=O)[nH]2)c(C)n1CCc1ccc(F)cc1	-20.1	-2.9	89.8*	.	-89.8	.
CN1/C(=C/C=C(C#N)C#N)C(C)(C)c2ccccc21	4.1	-9.0	5.0	-12.7	-5.0	-24.3
COc1cccc(CN(C)C[C@@H]2OCc3cn(nn3)CCCC(=O)N([C@H](C)CO)C[C@H]2C)c1	.	.	.	2.8	.	5.1
COc1ccc(NC(=O)c2cc(-c3ccccc3)nc3c2cnn3C(C)C)cc1	-1.2	-4.9	82.5*	11.2	-82.5	2.6
COC(=O)c1ccc(NC(=O)c2snnc2-c2ccccc2)cc1	-12.3	-10.6	-13.3	2.5	13.3	.
Cc1ccc(S(=O)(=O)Nc2ccc3c(c2)C(=O)N([C@H](C)CO)C[C@H](C)[C@@H](CN(C)S(=O)(=O)c2cn(C)cn2)OCCCC[C@@H](C)O3)cc1	.	.	.	-18.4	.	5.4
CS(=O)(=O)c1ccc(C(=O)Nc2cc(S(C)(=O)=O)ccc2Cl)cc1	0.8	-3.0	-3.9	-1.5	3.9	.
CN(C)c1ccc(N=C/C=C2\N(C)c3ccccc3C2(C)C)cc1	-16.7	2.3	-1.3	.	1.3	9.0
COc1ccc(/C=N/NC(=O)c2cc3c(ccc4ccccc43)o2)c(OC)c1	-5.8	-3.4	82.3*	-6.0	-82.3	3.0
C[C@H](CO)N1C[C@H](C)[C@H](CN(C)C(=O)Nc2ccc3c(c2)OCO3)Oc2ccc(NC(=O)C3CCCCC3)cc2CC1=O	.	.	.	-5.5	.	1.3
CCOC(=O)c1c(C)[nH]c(C(=O)N/N=C\c2ccccc2O)c1C	-3.9	-1.4	84.9*	4.3	-84.9	9.3
CCCc1cc(=O)oc2cc(OCC(=O)N3CCN(C(=O)C4COc5ccccc5O4)CC3)ccc12 (centres undefined)	-0.6	-10.8	86.8*	-3.1	-86.8	-9.2
CCNC(=O)[C@@H]1[C@@H](CO)[C@@H]2Cn3c(ccc(-c4ccc(F)cc4)c3=O)[C@@H]2N1C	.	.	.	-2.5	.	.
C[C@H](CO)N1C[C@H](C)[C@@H](CN(C)C(=O)Nc2ccccc2)OCCCC[C@H](C)Oc2ccc(NC(=O)Nc3ccc4c(c3)OCO4)cc2C1=O	.	.	.	-27.4	.	10.6
CN(/N=C/c1ccc(O)cc1O)c1nc(-c2ccccc2)cc(-c2ccccc2)n1	-1.7	3.8	90.3*	-29.0	-90.3	0.8
CO[C@H]1CN(C)C(=O)c2cc(NS(=O)(=O)c3cccc(F)c3)ccc2OC[C@@H](C)N(Cc2cc(F)ccc2F)C[C@@H]1C	.	.	.	0.3	.	-3.3
COc1ccc2c3c(n(C)c2c1)[C@@H](CO)N(C(=O)CN(C)C)CC31CN(Cc2nccs2)C1	.	.	.	-6.3	.	.
CNC[C@H]1Oc2ccc(NS(=O)(=O)c3ccc(C)cc3)cc2C(=O)N([C@H](C)CO)C[C@@H]1C	.	.	.	-2.7	.	-15.3
CO[C@@H]1CN(C)C(=O)c2cc(NC(C)=O)ccc2OC[C@H](C)N(CC2CC2)C[C@H]1C	.	.	.	14.6	.	1.6
COCC(=O)N(C)C[C@@H]1Oc2ncc(C3=CCCCC3)cc2C(=O)N([C@H](C)CO)C[C@H]1C	.	.	.	2.3	.	2.7

Screens (PubChem BioAssay)
